Laboratory results as given in paper PMC3495079 (Biochemistry, 2012).

Legend:
[1] = target: T1, AsDcpS (Ascaris suum, UniProt D3K0N9); experiment: HPLC analysis of cap analog hydrolysis by recombinant DcpS; type: biochemical, A. suum; details: 15 μM substrate; for Hydrolysis by DcpS (HPLC): up to 24 h
[2] = target: T2, CeDcpS (Caenorhabditis elegans, UniProt G5EFS4); experiment: HPLC analysis of cap analog hydrolysis by recombinant DcpS; type: biochemical, C. elegans; details: 15 μM substrate; for Hydrolysis by DcpS (HPLC): up to 24 h
T2 sequence (G5EFS4 1-311): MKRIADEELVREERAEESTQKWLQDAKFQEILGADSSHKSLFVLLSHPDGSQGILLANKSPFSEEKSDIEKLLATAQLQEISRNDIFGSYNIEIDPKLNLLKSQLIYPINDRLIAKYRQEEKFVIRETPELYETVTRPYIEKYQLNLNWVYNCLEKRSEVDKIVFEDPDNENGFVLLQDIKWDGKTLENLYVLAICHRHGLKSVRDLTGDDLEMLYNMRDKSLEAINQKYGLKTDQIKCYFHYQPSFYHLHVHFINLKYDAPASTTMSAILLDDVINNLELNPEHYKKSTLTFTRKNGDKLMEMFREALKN
In short: (§1)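 His-tagged recombinant enzyme was expressed in E. coli and purified by Ni-NTA and gel filtration. Cap analog (15 μM) was preincubated 10 min, then DcpS was added at 0.02 or 0.2 μM. Buffers were Tris/MgAc/(NH4)2SO4 at 37 °C, or Tris/KCl/EDTA/DTT at 20 °C. Aliquots were taken at 5–60 min and 24 h and heat-stopped (97 °C, 2.5 min). Reverse-phase HPLC used a methanol/KH2PO4 gradient with A260 and fluorescence detection. Products were identified by retention time, and % substrate hydrolyzed was recorded.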

[3] = target: T3, HsDcpS (Homo sapiens, UniProt Q96C86); experiment: as above; type: biochemical; details: for Hydrolysis by DcpS (HPLC, Figure 3): 60 min or 24 h; for Hydrolysis by DcpS (HPLC): up to 24 h
T3 sequence (Q96C86 1-337): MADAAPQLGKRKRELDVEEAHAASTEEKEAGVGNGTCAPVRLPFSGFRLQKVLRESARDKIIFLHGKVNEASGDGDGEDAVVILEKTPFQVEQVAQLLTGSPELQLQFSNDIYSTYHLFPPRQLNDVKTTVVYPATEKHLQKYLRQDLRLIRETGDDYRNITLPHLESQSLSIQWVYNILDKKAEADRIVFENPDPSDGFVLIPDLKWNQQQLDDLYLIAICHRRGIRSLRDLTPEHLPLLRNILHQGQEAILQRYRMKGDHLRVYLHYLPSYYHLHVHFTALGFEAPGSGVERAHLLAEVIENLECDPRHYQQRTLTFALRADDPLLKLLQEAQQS
In short: as §1

[4] = target: T4, ScDcpS (Saccharomyces cerevisiae, UniProt Q06151); experiment: as above; type: biochemical, S. cerevisiae; details: 15 μM substrate; for Hydrolysis by DcpS (HPLC): up to 24 h
T4 sequence (Q06151 whole entry): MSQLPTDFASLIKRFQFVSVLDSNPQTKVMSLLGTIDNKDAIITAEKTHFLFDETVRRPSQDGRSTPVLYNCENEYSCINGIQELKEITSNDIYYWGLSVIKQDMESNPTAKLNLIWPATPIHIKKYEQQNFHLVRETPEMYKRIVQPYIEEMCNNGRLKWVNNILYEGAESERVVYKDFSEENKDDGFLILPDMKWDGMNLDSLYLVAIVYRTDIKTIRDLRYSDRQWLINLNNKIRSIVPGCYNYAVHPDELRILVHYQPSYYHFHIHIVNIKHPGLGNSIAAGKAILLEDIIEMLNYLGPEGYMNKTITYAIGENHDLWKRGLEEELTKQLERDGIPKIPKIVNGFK
In short: as §1

[5] = target: T2, CeDcpS; experiment: Fluorescence titration; type: binding, C. elegans; details: for Equilibrium association constant KAS, CeDcpS: 20 °C, 50 mM Tris HCl, 200 mM KCl, 0.5 mM EDTA, 1 mM DTT, pH 7.6
In short: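 His-tagged CeDcpS was expressed in E. coli and purified by Ni-NTA and gel filtration. Binding was read as quenching of intrinsic Trp fluorescence using time-synchronized titration. Ligand solutions of increasing concentration (5 μM–2 mM) were added to 0.2 μM initial protein. Excitation was 280 nm and emission 340 nm, corrected for dilution and inner filter. KAS was fitted by non-linear regression and reported as a weighted average of 3–5 titrations.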

[6] = target: T1, AsDcpS; experiment: Fluorescence titration; type: binding, A. suum; details: for Equilibrium association constant KAS, AsDcpS: 20 °C, 50 mM Tris HCl, 200 mM KCl, 0.5 mM EDTA, 1 mM DTT, pH 7.6
[7] = tested on: recombinant C. elegans decapping scavenger; experiment: Competitor inhibition of CeDcpS hydrolytic activity; type: biochemical
[8] = target: T3, HsDcpS; details: 20 °C, 50 mM Tris HCl, 200 mM KCl, 0.5 mM EDTA, 1 mM DTT, pH 7.6; cited from earlier work
[9] = target: T4, ScDcpS; details: substrate of ScDcpS; cited from earlier work
[10] = target: T2, CeDcpS; details: substrate of CeDcpS; cited from earlier work
[11] = target: T3, HsDcpS; experiment: Fluorescence titration; type: binding; details: ratio of KAS values
[12] = target: T4, ScDcpS; experiment: Inhibition of DcpS hydrolysis of m^7GpppG, HPLC; type: biochemical, S. cerevisiae
In short: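 Yeast DcpS (His-tagged, E. coli-expressed, Ni-NTA plus gel filtration) used at 0.10 μM to give 50% uninhibited conversion in 10 min. Substrate m7GpppG 15 μM; test compound 0.1–50 μM; buffer 50 mM Tris HCl, 200 mM KCl, 0.5 mM EDTA, 1 mM DTT, pH 7.6; 20 °C. Stopped at 97 °C for 2.5 min, analysed by reverse-phase HPLC. IC50 from substrate-conversion plot; Ki via tight-binding competitive equation.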

[13] = target: T1, AsDcpS; experiment: Inhibition of DcpS hydrolysis of m^7GpppG, HPLC; type: biochemical, A. suum
[14] = target: T2, CeDcpS; experiment: Inhibition of DcpS hydrolysis of m^7GpppG, HPLC; type: biochemical, C. elegans
In short: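 Recombinant His-tagged C. elegans DcpS was expressed in E. coli and purified by Ni-NTA and gel filtration. Enzyme at 0.02 μM, m7GpppG 15 μM, test compound 0.1–50 μM, in 50 mM Tris HCl, 200 mM KCl, 0.5 mM EDTA, 1 mM DTT, pH 7.6. Preincubated 10 min, reacted 10 min at 20 °C, heat-stopped, products by reverse-phase HPLC. IC50 taken from conversion versus concentration; Ki from tight-binding competitive equation.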

[15] = target: T3, HsDcpS; experiment: Inhibition of DcpS hydrolysis of m^7GpppG, HPLC; type: biochemical
[16] = target: recombinant CeDcpS; details: substrate m^7GpppBODIPY; cited from earlier work
[17] = condition (2): 20 °C, pH 7.6, 0.02 μM DcpS
[18] = condition (2), 0.02 μM DcpS, Figure 3
[19] = condition (2): 20 °C, pH 7.6, 15 μM substrate, 0.02 μM DcpS
[20] = condition (1): 37 °C, pH 8.0, 0.02 or 0.2 μM DcpS
[21] = condition (2): 20 °C, pH 7.6, 0.2 μM DcpS
[22] = condition (1): 37 °C, pH 8.0, 15 μM substrate, 0.02 or 0.2 μM DcpS
[23] = condition (2): 20 °C, pH 7.6, 15 μM substrate, 0.2 μM DcpS
[24] = after 60 min, 20 °C, pH 7.6, 0.02 μM DcpS

T1 sequence (D3K0N9 whole entry): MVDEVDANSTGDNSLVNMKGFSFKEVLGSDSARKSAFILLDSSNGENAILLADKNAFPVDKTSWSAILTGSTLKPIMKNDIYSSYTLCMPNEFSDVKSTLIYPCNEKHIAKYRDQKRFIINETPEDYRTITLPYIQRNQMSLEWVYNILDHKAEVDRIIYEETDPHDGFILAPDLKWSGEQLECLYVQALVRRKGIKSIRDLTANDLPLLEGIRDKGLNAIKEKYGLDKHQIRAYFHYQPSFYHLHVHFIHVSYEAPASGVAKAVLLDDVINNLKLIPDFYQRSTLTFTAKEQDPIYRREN

SMILES: CN(C)c1nc2c(c(=O)[nH]1)[n+](C)cn2[C@@H]1O[C@H](COP(=O)(O)OP(=O)(O)OP(=O)(O)O)[C@@H](O)[C@H]1O [m3^2,2,7GTP]
- Hydrolysis by DcpS (HPLC, Figure 3) [1, 17]: have activity
- Hydrolysis by DcpS (HPLC, Figure 3) [2, 17]: have activity

SMILES: Cn1c[n+]([C@@H]2O[C@H](COP(=O)([O-])OP(=O)(O)OP(=O)(O)O)[C@@H](O)[C@H]2O)c2nc(N)[nH]c(=O)c21 [m^7GTP]
- Hydrolysis by DcpS (HPLC, Figure 3) [1, 17]: efficiently hydrolyzed
- Hydrolysis by DcpS (HPLC, Figure 3) [2, 17]: efficiently hydrolyzed
- Rate of degradation by HsDcpS, fold slower than by AsDcpS and CeDcpS [3, 18]: 2 fold
- Hydrolysis by DcpS (HPLC, Figure 3) [3, 19]: efficiently hydrolyzed

SMILES: Nc1nc2c(ncn2[C@@H]2O[C@H](COP(=O)(O)OP(=O)(O)OP(=O)(O)OC[C@H]3O[C@@H](n4cnc5c(=O)[nH]c(N)nc54)[C@H](O)[C@@H]3O)[C@@H](O)[C@H]2O)c(=O)[nH]1 [GpppG]
- Hydrolysis by DcpS (HPLC, Figure 3) [1, 17]: does not occur
- Hydrolysis by DcpS (HPLC, Figure 3) [2, 17]: much slower as compared to m^7GpppG
- Hydrolysis by DcpS (HPLC, Figure 3) [3, 19]: does not occur

SMILES: CN(C)c1nc2c(c(=O)[nH]1)[n+](C)cn2[C@@H]1O[C@H](COP(=O)(O)OP(=O)(O)O)[C@@H](O)[C@H]1O [m3^2,2,7GDP, 2,2,7-trimethylguanosine diphosphate]
- Hydrolysis by DcpS (HPLC) [4, 20]: not degraded
- Hydrolysis by DcpS (HPLC) [4, 21]: resistant to cleavage
- Hydrolysis by DcpS (HPLC) [1, 20]: not degraded
- Hydrolysis by DcpS (HPLC) [1, 21]: resistant to cleavage
- Equilibrium association constant KAS, CeDcpS [5]: 1.44 ± 0.26 µM⁻¹
- Hydrolysis by DcpS (HPLC) [2, 20]: not degraded
- Hydrolysis by DcpS (HPLC) [2, 21]: resistant to cleavage
- Hydrolysis by DcpS (HPLC) [3, 22]: not degraded
- Hydrolysis by DcpS (HPLC) [3, 23]: resistant to cleavage
- Equilibrium association constant KAS, AsDcpS [6]: 0.53 ± 0.16 µM⁻¹

SMILES: CN(C)c1nc2c(c(=O)[nH]1)[n+](C)cn2[C@@H]1O[C@H](COP(=O)(O)O)[C@@H](O)[C@H]1O [m3^2,2,7GMP]
- Equilibrium association constant KAS, CeDcpS [5]: 2.88 ± 0.67 µM⁻¹
- Equilibrium association constant KAS, AsDcpS [6]: 0.28 ± 0.27 µM⁻¹

SMILES: C[n+]1cn([C@@H]2O[C@H](COP(=O)(O)O)[C@@H](O)[C@H]2O)c2nc(N)[nH]c(=O)c21 [m^7GMP, 7-methylguanosine monophosphate]
- Competitor concentration for 50% inhibition, fold higher than for m^7GDP [7]: about 20 fold
- Equilibrium association constant KAS, HsDcpS [8]: 19 ± 1 µM⁻¹
- Equilibrium association constant KAS, CeDcpS [5]: 8.00 ± 0.65 µM⁻¹
- Equilibrium association constant KAS, AsDcpS [6]: 26.35 ± 1.84 µM⁻¹

SMILES: Cn1c[n+]([C@@H]2O[C@H](COP(=O)(O)OP(=O)([O-])OP(=O)(O)OC[C@H]3O[C@@H](n4cnc5c(=O)[nH]c(N)nc54)[C@H](O)[C@@H]3O)[C@@H](O)[C@H]2O)c2nc(N)[nH]c(=O)c21 [m^7GpppG]
- Hydrolysis by DcpS (HPLC) [4, 20]: very fast
- Time to complete conversion of the substrate to products [4, 21]: less than 3 minutes
- Km [9]: 0.14 µM
- Km [10]: 1.17 ± 0.14 µM
- Extent of decapping (% of hydrolyzed substrate) [1, 24]: 95%
- Hydrolysis by DcpS (HPLC) [1, 20]: very fast
- Time to complete conversion of the substrate to products [1, 21]: less than 3 minutes
- Extent of decapping (% of hydrolyzed substrate) [2, 24]: 95%
- Hydrolysis by DcpS (HPLC) [2, 20]: very fast
- Time to complete conversion of the substrate to products [2, 21]: less than 3 minutes
- Extent of decapping (% of hydrolyzed substrate) ([3]; after 60 min, 20 °C, pH 7.6, 15 μM substrate, 0.02 μM DcpS): 95%
- Hydrolysis by DcpS (HPLC) [3, 22]: very fast
- Cleavage efficiency by HsDcpS, fold higher than m^7GTP [3, 18]: ~ 2 fold
- Time to complete conversion of the substrate to products [3, 23]: less than 3 minutes

SMILES: C[n+]1cn([C@@H]2O[C@H](COP(=O)(O)OP(=O)(O)OP(=O)(O)OC[C@H]3O[C@@H](n4c[n+](C)c5c(=O)[nH]c(N)nc54)[C@H](O)[C@@H]3O)[C@@H](O)[C@H]2O)c2nc(N)[nH]c(=O)c21 [m^7Gpppm^7G]
- Hydrolysis by DcpS (HPLC) [4, 21]: significantly slower than that of m^7GpppG
- Hydrolysis by DcpS (HPLC) [1, 21]: significantly slower than that of m^7GpppG
- Hydrolysis by DcpS (HPLC) [2, 21]: significantly slower than that of m^7GpppG
- Hydrolysis by DcpS (HPLC) [3, 23]: significantly slower than that of m^7GpppG

SMILES: C[n+]1cn([C@@H]2O[C@H](COP(=O)(O)OP(=O)([O-])O)[C@@H](O)[C@H]2O)c2nc(N)[nH]c(=O)c21 [m^7GDP, 7-methylguanosine diphosphate]
- Hydrolysis by DcpS (HPLC) [4, 20]: not degraded
- Hydrolysis by DcpS (HPLC) [4, 21]: resistant to cleavage
- Hydrolysis by DcpS (HPLC) [1, 20]: not degraded
- Hydrolysis by DcpS (HPLC) [1, 21]: resistant to cleavage
- Equilibrium association constant KAS, HsDcpS [8]: 114 ± 8 µM⁻¹
- Kd [5]: 10.3 nM
- Fold higher affinity of human DcpS compared to m^7GMP [11]: 6 fold
- Hydrolysis by DcpS (HPLC) [2, 20]: not degraded
- Hydrolysis by DcpS (HPLC) [2, 21]: resistant to cleavage
- IC50 [12]: 3950 ± 230 nM
- Ki [12]: 36 ± 2 nM
- IC50 [13]: 1440 ± 110 nM
- Hydrolysis by DcpS (HPLC) [3, 22]: not degraded
- Hydrolysis by DcpS (HPLC) [3, 23]: resistant to cleavage
- IC50 [14]: 2170 ± 130 nM
- Ki [14]: 156 ± 20 nM
- IC50 [15]: 4170 ± 500 nM
- Kd [6]: 5.4 nM

SMILES: CN(C)c1nc2c(c(=O)[nH]1)[n+](C)cn2[C@@H]1O[C@H](COP(=O)(O)OP(=O)(O)OP(=O)(O)OC[C@H]2O[C@@H](n3cnc4c(=O)[nH]c(N)nc43)[C@H](O)[C@@H]2O)[C@@H](O)[C@H]1O [m3^2,2,7GpppG]
- Ki [16]: 28000 nM
- Hydrolysis by DcpS (HPLC, Figure 3) [1, 17]: readily hydrolyze
- Hydrolysis by DcpS (HPLC, Figure 3) [2, 17]: readily hydrolyze
- Hydrolysis by DcpS (HPLC, Figure 3) [3, 19]: not observed
